Experimental data published in ChEMBL document CHEMBL4390678, “Structure-Activity Relationship of Purine and Pyrimidine Nucleotides as Ecto-5'-Nucleotidase (CD73) Inhibitors” (J Med Chem, 2019).

Columns and labels:
5'-nucleotidase = target: T1, 5'-nucleotidase (Rattus norvegicus, UniProt P21588); assay: Inhibition of recombinant rat C-terminal His-tagged soluble form of CD73 expressed in baculovirus infected Sf9 insect cells using [2,8-3H]AMP as substrate measured after 25 mins by scintillation counting method
T1 sequence (P21588 whole entry): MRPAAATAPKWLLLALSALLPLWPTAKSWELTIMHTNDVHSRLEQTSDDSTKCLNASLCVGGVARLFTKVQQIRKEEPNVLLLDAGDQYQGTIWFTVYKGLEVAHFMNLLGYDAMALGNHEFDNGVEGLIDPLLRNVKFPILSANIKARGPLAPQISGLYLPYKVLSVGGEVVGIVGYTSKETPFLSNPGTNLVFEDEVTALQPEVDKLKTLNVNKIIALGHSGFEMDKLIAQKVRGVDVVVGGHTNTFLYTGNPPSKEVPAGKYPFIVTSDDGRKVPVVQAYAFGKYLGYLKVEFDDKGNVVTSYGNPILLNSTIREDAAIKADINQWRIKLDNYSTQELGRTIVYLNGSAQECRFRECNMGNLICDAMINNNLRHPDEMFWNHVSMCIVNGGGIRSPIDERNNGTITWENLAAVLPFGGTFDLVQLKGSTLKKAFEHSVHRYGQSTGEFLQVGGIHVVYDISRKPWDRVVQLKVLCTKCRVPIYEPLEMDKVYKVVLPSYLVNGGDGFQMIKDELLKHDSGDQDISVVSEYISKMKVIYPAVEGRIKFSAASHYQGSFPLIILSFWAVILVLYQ
Summary of the method: (§1)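 Enzyme is soluble rat CD73 from Sf9 cells, 1.63 ng per vial, in 25 mM Tris, 140 mM NaCl, 25 mM NaH2PO4, pH 7.4. […] Stopped by LaCl3 precipitation and GF/B filtration, then counted. Each compound first screened at 1 µM.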

[1] = target: T2, 5'-nucleotidase (Rattus norvegicus) (UniProt P21588); assay: Inhibition of recombinant rat C-terminal His-tagged soluble form of CD73 expressed in baculovirus infected Sf9 insect cells at 1 uM using [2,8-3H]AMP as substrate measured after 25 mins by scintillation counting method relative to control; summary of the method: as §1
T2 sequence (whole entry): T1 sequence (P21588 whole entry)

| Compound | Ki (5'-nucleotidase) [nM] | inhibition [1] [%] |
| --- | --- | --- |
| O=c1ccn([C@@H]2O[C@H](COP(=O)(O)CCP(=O)(O)O)[C@@H](O)[C@H]2O)c(=O)[nH]1 | > 1000 | 4 |
| Cc1cn([C@@H]2O[C@H](COP(=O)(O)CCP(=O)(O)O)[C@@H](O)[C@H]2O)c(=O)[nH]c1=O | > 1000 | 9 |
| O=c1ccn([C@@H]2O[C@H](COP(=O)(O)CP(=O)(O)O)[C@@H](O)[C@H]2O)c(=O)n1Cc1ccccc1 | > 1000 | 3 |
| CCOP(=O)(O)OP(=O)(O)OC[C@H]1O[C@@H](n2ccc(=O)[nH]c2=S)[C@H](O)[C@@H]1O | > 1000 | 10 |
| Nc1ncnc2c1ncn2[C@@H]1O[C@H](CO)[C@@H](OP(=O)(O)CP(=O)(O)O)[C@H]1N | > 1000 | 8 |
| O=c1ccn([C@@H]2O[C@H](COP(=O)(O)CP(=O)(O)O)[C@@H](O)[C@@H]2O)c(=O)[nH]1 | > 1000 | 8 |
| Nc1ncnc2c1ncn2[C@H]1C[C@H](O)[C@@H](COP(=O)(O)CP(=O)(O)O)O1 | > 1000 | 30 |
| O=c1ccn([C@@H]2O[C@H](COP(=O)(O)CP(=O)(O)O)[C@@H](O)[C@H]2F)c(=O)[nH]1 | > 1000 | 11 |
| O=c1ccn([C@@]23C[C@H]2[C@H](COP(=O)(O)CP(=O)(O)O)[C@@H](O)[C@H]3O)c(=O)[nH]1 | > 1000 | 12 |
| CCCn1c(=O)ccn([C@@H]2O[C@H](COP(=O)(O)CP(=O)(O)O)[C@@H](O)[C@H]2O)c1=O | > 1000 | 7 |
| N[C@@H]1[C@H](O)[C@@H](COP(=O)(O)CP(=O)(O)O)O[C@H]1n1ccc(=O)[nH]c1=O | > 1000 | 2 |
| Nc1ccn([C@H]2C[C@H](O)[C@@H](COP(=O)(O)CP(=O)(O)O)O2)c(=O)n1 | > 1000 | 18 |
| Nc1nccc2c1ncn2[C@@H]1O[C@H](COP(=O)(O)CP(=O)(O)O)[C@@H](O)[C@H]1O | > 1000 | 36 |
| CO[C@@H]1[C@H](O)[C@@H](COP(=O)(O)CP(=O)(O)O)O[C@H]1n1cc(C)c(=O)[nH]c1=O | > 1000 | 3 |
| Nc1ccnc2c1ncn2[C@@H]1O[C@H](COP(=O)(O)CP(=O)(O)O)[C@@H](O)[C@H]1O | > 1000 | 36 |
| O=c1ccn([C@@H]2O[C@H](COP(=O)(O)CP(=O)(O)O)[C@@H](O)[C@H]2O)c(=S)[nH]1 | > 1000 | 7 |
| [N-]=[N+]=N[C@@H]1[C@H](O)[C@@H](COP(=O)(O)CP(=O)(O)O)O[C@H]1n1ccc(=O)[nH]c1=O | > 1000 | 9 |
| O=c1ccn([C@H]2C[C@H](O)[C@@H](CO[P@@](=O)(O)CP(=O)(O)O)O2)c(=O)[nH]1 | > 1000 | 37 |
| Nc1ncnc2c1ncn2[C@@H]1O[C@H](COP(=O)(O)CP(=O)(O)O)[C@@H](O)[C@H]1N | > 1000 | 2 |
| O=c1cc(O)ccn1[C@@H]1O[C@H](COP(=O)(O)CP(=O)(O)O)[C@@H](O)[C@H]1O | > 1000 | 19 |

Second part, the compound after the results:

| Ki (5'-nucleotidase) [nM] | inhibition [1] [%] | Compound |
| --- | --- | --- |
| 898 | > 50 | Nc1ccn([C@@H]2O[C@H](COP(=O)(O)CP(=O)(O)O)[C@@H](O)[C@H]2O)c(=O)n1 |
| > 1000 | 21 | O=c1cnn([C@@H]2O[C@H](COP(=O)(O)CP(=O)(O)O)[C@@H](O)[C@H]2O)c(=O)[nH]1 |
| > 1000 | 4 | CCn1c(=O)ccn([C@@H]2O[C@H](COP(=O)(O)CP(=O)(O)O)[C@@H](O)[C@H]2O)c1=O |
| 86.7 | > 50 | O=c1[nH]c(=O)n([C@@H]2O[C@H](COP(=O)(O)CP(=O)(O)O)[C@@H](O)[C@H]2O)cc1Cl |
| 112 | > 50 | O=c1[nH]/c(=N\OCc2ccccc2)ccn1[C@@H]1O[C@H](COP(=O)(O)CP(=O)(O)O)[C@@H](O)[C@H]1O |
| 262 | > 50 | CCn1c(=O)n([C@@H]2O[C@H](COP(=O)(O)CP(=O)(O)O)[C@@H](O)[C@H]2O)cc/c1=N\OCc1ccccc1 |
| 338 | > 50 | Cc1cn([C@@H]2O[C@H](COP(=O)(O)CP(=O)(O)O)[C@@H](O)[C@H]2O)c(=O)[nH]c1=O |
| 88.7 | > 50 | O=c1[nH]c(=O)n([C@@H]2O[C@H](COP(=O)(O)CP(=O)(O)O)[C@@H](O)[C@H]2O)cc1Br |
| 639 | > 50 | Cc1cn([C@H]2C[C@H](O)[C@@H](COP(=O)(O)CP(=O)(O)O)O2)c(=O)[nH]c1=O |
| 502 | > 50 | Nc1nc(=O)n([C@@H]2O[C@H](COP(=O)(O)CP(=O)(O)O)[C@@H](O)[C@H]2O)cc1I |
| 780 | > 50 | O=c1[nH]/c(=N/OCc2ccccc2)ccn1[C@H]1C[C@H](O)[C@@H](COP(=O)(O)CP(=O)(O)O)O1 |
| 276 | > 50 | C#Cc1cn([C@@H]2O[C@H](COP(=O)(O)CP(=O)(O)O)[C@@H](O)[C@H]2O)c(=O)[nH]c1=O |
| 1050 | > 50 | C=C(Cl)c1cn([C@@H]2O[C@H](COP(=O)(O)CP(=O)(O)O)[C@@H](O)[C@H]2O)c(=O)n(C)c1=O |
| 162 | > 50 | O=c1[nH]c(=O)n([C@@H]2O[C@H](COP(=O)(O)CP(=O)(O)O)[C@@H](O)[C@H]2O)cc1I |
| 349 | > 50 | Nc1nc(=O)n([C@@H]2O[C@H](COP(=O)(O)CP(=O)(O)O)[C@@H](O)[C@H]2O)cc1F |
| 88.6 | > 50 | Nc1ncnc2c1ccn2[C@@H]1O[C@H](COP(=O)(O)CP(=O)(O)O)[C@@H](O)[C@H]1O |
| 1970 | > 50 | Nc1ncnc2c1ncn2[C@@H]1O[C@H](COP(=O)(O)CP(=O)(O)O)C[C@H]1O |
| 321 | > 50 | Cc1cn([C@@H]2O[C@H](COP(=O)(O)CP(=O)(O)O)[C@@H](O)[C@H]2O)c(=O)[nH]/c1=N/OCc1ccccc1 |
| 1830 | > 50 | O=c1ccn([C@@H]2O[C@H](COP(=O)(O)CP(=O)(O)O)[C@@H](O)[C@H]2O)c(=O)[nH]1 |
| 257 | > 50 | CO/N=c1/ccn([C@@H]2O[C@H](COP(=O)(O)CP(=O)(O)O)[C@@H](O)[C@H]2O)c(=O)[nH]1 |
| 1860 | > 50 | Cn1c(=O)ccn([C@@H]2O[C@H](COP(=O)(O)CP(=O)(O)O)[C@@H](O)[C@H]2O)c1=O |
| 2030 | > 50 | Cc1cn([C@@H]2O[C@H](COP(=O)(O)CP(=O)(O)O)[C@@H](O)[C@H]2O)c(=O)nc1N |
| 1750 | > 50 | O=c1ccn([C@@H]2O[C@H](COP(=O)(O)CP(=O)(O)O)[C@@H](O)[C@@H]2F)c(=O)[nH]1 |
| 424 | > 50 | C=C(Cl)c1cn([C@@H]2O[C@H](COP(=O)(O)CP(=O)(O)O)[C@@H](O)[C@H]2O)c(=O)[nH]c1=O |
